An excerpt weighted towards active compounds, which were near 2.5% of everything screened.
MsrA inhibitor – bovine MsrA inhibition; purified bovine MsrA, absorbance read-out; inhibition, % at 15.5 µM; actives 0.75% (n = 360,000); AID 651718; in the data active means inhibition above about 4.5%
GalR3 antagonist – antagonists of human GalR3; HEK293 GalR3-CNG cAMP membrane potential fluorescence; galR3 body fused to GalR1 C-terminus; inhibition, % at 3 µM; actives 0.44% (n = 360,000);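 active means inhibition above the screen-wide average plus 3 SD, cut at about 13% in these data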;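 further: forskolin and galanin both at EC90 stimulate the cells; cAMP rise reported by CNG channel membrane potential dye signal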
NadD inh – inhibitors of Staphylococcus aureus NadD; AID 602399; purified NadD enzyme, colorimetric absorbance read-out; actives 0.78% (n = 360,000); inhibition, % at 20 µM; in the data active means inhibition above about 26%
NR2E3 ag-1 – NR2E3 (human) agonism. Q9Y5X4. GST-NR2E3/biotin-RetCOR TR-FRET, 1536-well. inhibition of corepressor binding, % at 4.78 µM. actives 0.12% (n = 320,000);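 active means percent inhibition above the cutoff of mean plus 3 SD of all tested compounds, set per screening campaign, cut at about 20% in these data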
Target sequence (Q9Y5X4 whole entry, looked up): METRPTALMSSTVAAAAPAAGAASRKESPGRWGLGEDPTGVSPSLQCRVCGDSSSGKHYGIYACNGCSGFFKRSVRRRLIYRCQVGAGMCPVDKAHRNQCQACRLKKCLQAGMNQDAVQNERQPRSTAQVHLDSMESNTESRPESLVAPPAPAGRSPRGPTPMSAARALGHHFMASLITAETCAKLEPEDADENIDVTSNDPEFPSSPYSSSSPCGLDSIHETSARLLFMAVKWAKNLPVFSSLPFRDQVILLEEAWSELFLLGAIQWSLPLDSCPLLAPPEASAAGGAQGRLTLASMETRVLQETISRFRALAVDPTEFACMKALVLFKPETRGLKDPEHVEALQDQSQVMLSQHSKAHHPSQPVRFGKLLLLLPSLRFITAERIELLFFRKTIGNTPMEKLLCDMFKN
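System: GST-tagged NR2E3 plus biotinylated RetCOR corepressor; Amount: 1.35 nM GST-tagged NR2E3 final; Dosing: single nominal compound dose of 4.8 µM; Schedule: 5 h incubation at 4 °C; Technique: TR-FRET with europium anti-GST and streptavidin-D2, 340 nm excitation; Controls: biotin wells as high control, 0.6% DMSO wells as low control.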
NR2E3 ag-2 – human photoreceptor-specific nuclear receptor agonism; Q9Y5X4; CHO-S Gal4-NCOR/VP16-NR2E3 two-hybrid, luciferase; actives 0.35% (n = 360,000); inhibition of corepressor binding, % at 3.98 µM;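 active means inhibition above the mean of all tested compounds plus 3 SD, cut at about 70% in these data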;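 further: higher means lower luciferase signal from less NR2E3 corepressor binding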
MsrA act – activators of bovine methionine sulfoxide reductase A | purified bovine MsrA, absorbance read-out | activation, % at 10.6 µM | actives 0.3% (n = 360,000) | AID 602163; in the data active means activation above about 7.5%
NR2E3 ag confirm – NR2E3 agonism confirmed in two-hybrid assay. shares compounds with NR2E3 ag-2. CHO-S mammalian two-hybrid NR2E3-NCOR, luciferase luminescence. inhibition, % at 3.98 µM. actives 51% (n = 2,300);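 active means average inhibition above a cutoff equal to the mean inhibition of all tested compounds plus one SD, cut at about 70% in these data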
GAL4-VP16 luc – GAL4-VP16 reporter inhibition in NR2E3 agonist counterscreen; CHO-S GAL4-VP16 luciferase reporter, luminescence; shares compounds with NR2E3 ag-2; actives 29% (n = 2,300); inhibition, % at 3.98 µM;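 active means mean inhibition above a cutoff equal to the average over all tested compounds plus one standard deviation, cut at about 70% in these data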;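 further: luciferase from a UAS reporter driven by GAL4-VP16 transactivation; higher means less reporter light so more repression of VP16 activity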
Hits are given with their value; 0 = inactive; - = no result shown.

SMILES	MsrA inhibitor	GalR3 antagonist	NadD inh	NR2E3 ag-1	NR2E3 ag-2	MsrA act	NR2E3 ag confirm	GAL4-VP16 luc
COc1ccc(C)cc1NC(=S)N1CCN(S(C)(=O)=O)CC1	0	0	0	0	0	0	-	-
Cn1nc(CC(=O)Nc2ccc(N3CCN(C(=O)OC(C)(C)C)CC3)cc2)c2ccccc2c1=O	0	0	0	0	76	0	90	79
COc1ccc(CCNC(=O)C2CC3Cn4c(nc5cc6ccccc6cc54)C3N2C)cc1 (stereo unspecified)	0	0	0	0	0	0	0	0
Cc1csc2c(N3CCN(C(=O)c4ccc(C(C)(C)C)cc4)CC3)ncnc12	0	0	0	0	77	0	97	84
CCCCn1c(=N)n(CC(O)COc2cccc(C)c2)c2ccccc21 (stereo unspecified)	0	0	0	0	0	0	0	0
CCOC(=O)/C=c1\s/c(=C\c2ccccc2C)c(=O)n1CC(=O)NCc1ccc2c(c1)OCO2	0	0	0	0	0	0	-	-
Cc1[nH]c(=O)c(C#N)cc1-c1csc(-c2ccccc2)n1	0	0	0	0	0	0	-	-
O=S(=O)(Nc1ccc(F)cc1Cl)c1ccc(-c2cnc(C3CC3)o2)cc1	0	0	0	0	71	0	0	0
Cn1c(=O)n(C)c2cc(S(=O)(=O)Nc3ccccc3C(=O)O)ccc21	0	0	0	0	0	0	-	-
CCn1c(=O)cc(SCC(=O)Nc2ccc(C)cn2)c2ccccc21	0	0	0	0	74	0	95	0
COc1ccc(NS(=O)(=O)c2ccc(-n3cnnn3)cc2)cc1OC	0	0	0	0	0	0	0	0
Cc1occc1C(=O)N1CCN(c2ccc(Cl)c(Cl)c2)CC1	0	0	0	0	0	0	81	0
Nc1nc2ccccc2cc1C(=O)NCCCCc1ccccc1	-	-	0	-	96	0	97	90
O=C(CSc1nc2ccccc2c(=O)[nH]1)Nc1ccc(N2CCOCC2)c(Cl)c1	0	0	0	0	0	0	0	0
CC(=O)Nc1cccc(NC(=O)CSc2nnc(NC(=O)c3ccco3)s2)c1	0	0	0	0	0	0	-	-
Nc1nc(F)nc2c1ncn2[C@@H]1O[C@H](CO)[C@@H](O)[C@H]1O	0	0	0	0	103	0	100	99
COc1ccc(S(=O)(=O)N2CCCC(C(=O)N3CCOCC3)C2)cc1Cl (stereo unspecified)	0	0	0	0	0	0	-	-
Nc1ccc(-c2cc3ccccc3oc2=O)cc1	0	0	0	0	0	0	0	0
O=S(=O)(NCCN1CCOCC1)c1ccc(Oc2ccccc2Cl)cc1	0	0	0	0	0	0	0	0
Cc1ccc(-c2nc(S(=O)(=O)c3ccc(C)cc3)c(N3CCOCC3)o2)cc1	0	0	0	0	0	0	-	-
Cc1cccc(C)c1N1CCN(C(=O)c2ccc3c(c2)OCO3)CC1	0	0	0	0	0	0	-	-
COC(=O)c1ccccc1C(=O)N1CCOCCN(C(=O)c2ccccc2C(=O)OC)CCOCC1	0	0	0	0	0	0	-	-
Cc1cc(Nc2ccc(Cl)cc2)nc(NCc2ccccc2)n1	0	0	0	0	0	0	-	-
CCCN1CCN(C(=O)c2cc(COc3ccc4ncccc4c3)on2)CC1	0	0	0	0	0	0	0	0
O=C(NC1CCCC1)C(c1ccncc1)N(C(=O)c1csnn1)c1ccc(F)c(Cl)c1 (stereo unspecified)	0	0	0	0	0	0	-	-
SMILES	MsrA inhibitor	GalR3 antagonist	NadD inh	NR2E3 ag-1	NR2E3 ag-2	MsrA act	NR2E3 ag confirm	GAL4-VP16 luc
CCOC(=O)C1=c2s/c(=C\c3ccncc3)c(=O)n2C(N)=C(C(=O)OC)C1c1ccncc1 (stereo unspecified)	0	0	0	0	0	0	-	-
C/C(=N/NS(=O)(=O)c1ccc(CC(C)C)cc1)c1ccncc1	0	0	0	0	104	0	0	0
CC(c1ccco1)N(C(=O)COc1ccc(Cl)cc1Cl)c1ccccn1 (stereo unspecified)	0	0	0	0	0	0	-	-
Cc1csc2c(N3CCN(C(=S)Nc4ccc(C(F)(F)F)cc4)CC3)ncnc12	0	0	0	0	92	0	96	87
O=C(/C=C/c1ccccc1)Nc1nc(-c2ccncc2)cs1	0	0	0	0	0	0	-	-
CCOC(=O)C1=C(N)Oc2cc(O)ccc2C1c1ccc(Br)cc1 (stereo unspecified)	0	0	0	0	0	0	-	-
CC(O)(c1ccncc1)c1nc(-c2cccc(C(F)(F)F)c2)cs1 (stereo unspecified)	0	0	0	-	85	0	93	74
O=C(Cn1ncc2c3ccccc3n(Cc3ccccc3)c2c1=O)N1CCN(c2ccccn2)CC1	-	-	0	0	0	0	-	-
CCOc1ccc2nc(NCCCO)[nH]c2c1	0	0	0	0	0	0	-	-
CC(=O)Nc1sc(C)c(C)c1C(=O)Nc1ccc(C)cc1	0	0	0	0	0	0	-	-
COc1ccc2oc(C(=O)OCC(=O)N3CC(C)CC(C)C3)c(C)c2c1 (stereo unspecified)	0	0	0	0	0	0	-	-
C=CCOc1ccc(CN(C)C(=O)CN2C(=O)c3ccccc3C2=O)cc1	0	0	0	0	0	0	-	-
Cc1ccc(NC(=O)CCNS(=O)(=O)c2cccc3nonc23)cc1Cl	0	0	0	0	0	0	-	-
O=c1cc(C(F)(F)F)[nH]c2ccc(C(F)(F)F)cc12	0	0	0	0	93	0	101	91
CCCCNc1cc(C)nc(NCc2ccccc2)n1	-	-	0	0	83	0	94	84
Cc1[nH][nH]c(=O)c1C(c1c(C)[nH][nH]c1=O)c1cn(C)c2ccccc12	0	0	0	-	0	0	-	-
COc1ccccc1Cn1c(=S)[nH]c2cc(C(=O)NCCN(C)C)ccc2c1=O	0	0	0	0	0	0	-	-
CC(C)CCN(C(=O)CNC(=O)c1ccco1)C(C(=O)NC1CCCCC1)c1cccnc1 (stereo unspecified)	0	0	0	0	0	0	-	-
c1ccc2c(c1)[nH]c1c(N3CCCC3)ncnc12	0	0	0	0	0	0	0	0
CC1=C(C)/C(=N\OS(=O)(=O)c2ccc(C)cc2)C=CC1=O	0	0	0	0	71	0	0	0
O=C(C1=C(O)C(=O)N(Cc2ccco2)C1c1cccs1)c1cccs1 (stereo unspecified)	0	0	0	0	0	0	-	-
CCOc1ncccc1C(=O)OCc1ccc(C(=O)OC)o1	0	0	0	0	0	0	-	-
COc1ccccc1NS(=O)(=O)c1ccc(NN=C2CCCC2)c([N+](=O)[O-])c1	0	0	0	0	0	0	0	0
Cc1onc(-c2ccccc2Cl)c1C(=O)Nc1nc2c(s1)CCCC2	0	0	0	0	82	0	86	0
CC1=CC(C)(C)N2C(=O)C3(NCCc4c3[nH]c3ccccc43)c3cc(C)cc1c32 (stereo unspecified)	0	0	0	0	0	0	0	0

High-throughput results (PubChem)
